This note sets out measurements from publication PMC10424182 (Journal of Medicinal Chemistry, 2023).

Holding throughout (format): binding
The target of assay [1] is T1, PSP brain homogenates (4R-tau aggregates) (Homo sapiens, UniProt P10636). Kind of assay: Competition. The method in brief:
(§1)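 Post-mortem human brain homogenate in PBS pH 7.0, 100 μg tissue/mL final, with ~1 nM tritiated radioligand and unlabelled test compound at 0.1–1000 nM (0.25% DMSO final for non-Enamine compounds). Incubated 60 min at room temperature, then GF/B filtration, four PBS washes and scintillation counting. Full inhibition was taken as counts displaced by 1 μM unlabelled radioligand. Triplicates at each concentration.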

Assay [2] has as its target T2, AD brain homogenates (mixed 3R/4R-tau) (Homo sapiens, UniProt P10636). The assay can be described thus: Competition.
Assay [3] has as its target T3, CBD brain homogenates (4R-tau aggregates) (Homo sapiens, UniProt P10636). The assay can be described thus: Competition. The method in brief:
as §1

The target of assay [4] is T1, PSP brain homogenates (4R-tau aggregates). The assay can be described thus: Competition. The procedure, abridged:
as §1
This is another data set of the same source.

Assay [5] has as its target T2, AD brain homogenates (mixed 3R/4R-tau). Kind of assay: Competition. The source holds these as a separate data set.
Assay [6] deals with T1, PSP brain homogenates (4R-tau aggregates). Kind of assay: Competition. The method in brief:
as §1
This is another data set of the same source.

Assay [7] has as its target aggregated amyloid-beta (Aβ) in AD tissue (Homo sapiens, UniProt P05067). Kind of assay: Competition. The method in brief:
as §1

Assay [8] concerns the target T3, CBD brain homogenates (4R-tau aggregates). Kind of assay: Competition. The procedure, abridged: as §1
The source holds these as a separate data set.

For assay [9], the target named is T2, AD brain homogenates (mixed 3R/4R-tau). The assay can be described thus: Competition. The source holds these as a separate data set.
Assay [10] has the same target. The assay can be described thus: Competition. This is another data set of the same source.
For assay [11], the target named is T3, CBD brain homogenates (4R-tau aggregates). Kind of assay: Competition. The method in brief: as §1
The source holds these as a separate data set.

Assay [12] addresses T1, PSP brain homogenates (4R-tau aggregates). The assay can be described thus: Competition. The procedure, abridged: as §1
The source holds these as a separate data set.

The target is the same in assay [13]. The assay can be described thus: Single concentration. The note with it: 300 nM unlabeled compound. The method in brief: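 A PSP homogenate (100 μg tissue/mL) was run with ~1 nM [3H]-ligand as in the Ki assay, with a single 300 nM test compound, 60 min at room temperature, then filtered and counted. 0% was specific binding with no competitor; 100% was nonspecific binding at 1 μM unlabelled radioligand. The % value is […] divided by the 0%−100% count difference, ×100. Run in triplicate.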

For assay [14], the target named is T2, AD brain homogenates (mixed 3R/4R-tau). Kind of assay: Single concentration. The note with it: 300 nM unlabeled compound.

The structures appear in SMILES notation. Read-outs that look alike come from different tables or passages of the source. Bounds are passed on as bounds.

T2 sequence (P10636 623-758 limits assumed): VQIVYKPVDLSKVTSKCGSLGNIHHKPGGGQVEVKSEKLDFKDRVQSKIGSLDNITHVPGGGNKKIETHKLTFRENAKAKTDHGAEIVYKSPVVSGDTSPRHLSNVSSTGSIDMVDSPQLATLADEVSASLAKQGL
T3 sequence (P10636 1-441 isoform P10636-8): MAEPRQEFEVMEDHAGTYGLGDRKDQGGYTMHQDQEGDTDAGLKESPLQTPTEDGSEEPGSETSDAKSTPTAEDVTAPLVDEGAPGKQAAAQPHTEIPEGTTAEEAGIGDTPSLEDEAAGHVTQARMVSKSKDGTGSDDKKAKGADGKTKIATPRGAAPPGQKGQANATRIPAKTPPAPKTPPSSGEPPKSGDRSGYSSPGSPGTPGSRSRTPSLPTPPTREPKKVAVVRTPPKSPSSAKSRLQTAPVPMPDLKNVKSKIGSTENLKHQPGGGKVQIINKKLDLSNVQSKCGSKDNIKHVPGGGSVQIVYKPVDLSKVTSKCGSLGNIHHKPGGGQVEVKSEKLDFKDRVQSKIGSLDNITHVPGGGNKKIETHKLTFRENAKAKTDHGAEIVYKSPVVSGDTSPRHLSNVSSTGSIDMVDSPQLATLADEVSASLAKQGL
T1 sequence (P10636 1-441 isoform P10636-8): as above
Chain of aggregated amyloid-beta (Aβ) in AD tissue (P05067 672-713): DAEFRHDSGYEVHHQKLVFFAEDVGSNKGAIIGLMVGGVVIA

With `Nc1c(F)ccc2cnc(-n3ccc4ccncc43)cc12` [MK-6240], the Ki (as a rule, a dissociation constant, usually derived from enzyme kinetics or from competition with a known ligand) in assay [1] worked out at 315 nM; in assay [2], 96 nM.
The like results for `Fc1cc(-c2ccc3c(n2)[nH]c2ccncc23)ccn1` [PI-2620] were, in that order, 89 nM and 58 nM.
Regarding `OC1CCN(c2ncc(-c3cc4ccc(F)cc4[nH]3)cn2)CC1` [Compound 1, 1-(5-(6-fluoro-1H-indol-2-yl)pyrimidin-2-yl)piperidin-4-ol], the Ki in assay [3] came out at 210 nM; in [4] it was 250 nM; in [5], 270 nM; in [6], 95 nM; in assay [7], 142 ± 5 nM; in [8] it was 71 nM. This molecule also came in with a Ki in assay [9] of 80 nM.
In the case of `O[C@@H]1CCN(c2ccc(-c3cc4ccc(F)cc4[nH]3)cn2)C1` [Compound 20], the Ki in assay [1] and in assay [2] was 18 nM each time.
`O=C1CCN(c2ncc(-c3cc4ccccc4[nH]3)cn2)CCN1` [Compound 19]: the Ki turned out to be 22 nM in [1] and 21 nM in assay [2].
Regarding `OCC1CCN(c2ccc(-c3cc4cc(O)ccc4[nH]3)c(F)n2)CC1` [CBD-2115, 2-(2-fluoro-6-(4-(hydroxymethyl)piperidin-1-yl)pyridin-3-yl)-1H-indol-5-ol], the Ki in assay [1] was 520 nM; in assay [10], 7140 nM; in assay [11], 2930 nM; in assay [12] it was more than 10000 nM; in assay [2] it was 745 nM.
Take `Fc1ccc(-c2ccc3c(c2)[nH]c2ccncc23)cn1` [Tauvid]: the Ki in [1] and in assay [2] was more than 1000 nM in each case.
With `Oc1cccc2sc(-c3cnc(N4CCC(O)CC4)nc3)cc12` [Compound 6], the Ki in assay [1] amounted to 22 nM; in assay [2], 12 nM. Also, the “inhibition of [^3H]1, PSP tissue” value in assay [13] is listed as more than 65%. The “inhibition of [^3H]1, AD tissue” value in [14] was more than 65%.
Take `CNc1ccc(/C=C/C=C/c2nc3ccc(OCC(O)CF)cc3s2)cn1` (centres unmarked) [PM-PBB3, reference compound]: the Ki in [1] was 18 nM; in [3], 1540 nM; in [4], more than 10000 nM; in assay [5] it was 7930 nM; in assay [2], 15 nM.
For the molecule `Fc1ccc2cc(-c3cnc(N4CCOCC4)nc3)[nH]c2c1` [Compound 21, 4-(5-(6-fluoro-1H-indol-2-yl)pyrimidin-2-yl)morpholine], the Ki in [3] came out at 230 nM; in assay [4] it was 270 nM; in assay [5], 270 nM; in assay [6], 93 nM; in assay [7], 62 ± 3 nM; in assay [8], 110 nM. This molecule showed a Ki in assay [9] of 100 nM.
